# Results as given in ChEMBL document CHEMBL1141169, “Discovery of 5-arylsulfonamido-3-(pyrrolidin-2-ylmethyl)-1H-indole derivatives as potent, selective 5-HT6 receptor agonists and antagonists” (J Med Chem, 2005).
# Columns and labels:
# [1] = molecular target: T1, 5-hydroxytryptamine receptor 6 (Homo sapiens, UniProt P50406); conditions: HeLa
# [2] = molecular target: T1, 5-hydroxytryptamine receptor 6; assay: Percentage inhibition of [3H]LSD binding to human 5-hydroxytryptamine 6 receptor expressed in HeLa cells at 1000 nM; type: cell-based
# In short: (§1)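 Competition binding against [3H]-LSD on cloned human 5-HT6 receptors stably expressed in HeLa cells. Ki determined in triplicate; single-point lines are % inhibition at 1000 nM.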
# [3] = molecular target: T2, 5-hydroxytryptamine receptor 2A (Homo sapiens, UniProt P28223); assay: Percentage inhibition of [125I]DOI binding to human 5-hydroxytryptamine 2A receptor expressed in CHO cells at 1000 nM; type: cell-based
# T2 sequence (P28223 whole entry): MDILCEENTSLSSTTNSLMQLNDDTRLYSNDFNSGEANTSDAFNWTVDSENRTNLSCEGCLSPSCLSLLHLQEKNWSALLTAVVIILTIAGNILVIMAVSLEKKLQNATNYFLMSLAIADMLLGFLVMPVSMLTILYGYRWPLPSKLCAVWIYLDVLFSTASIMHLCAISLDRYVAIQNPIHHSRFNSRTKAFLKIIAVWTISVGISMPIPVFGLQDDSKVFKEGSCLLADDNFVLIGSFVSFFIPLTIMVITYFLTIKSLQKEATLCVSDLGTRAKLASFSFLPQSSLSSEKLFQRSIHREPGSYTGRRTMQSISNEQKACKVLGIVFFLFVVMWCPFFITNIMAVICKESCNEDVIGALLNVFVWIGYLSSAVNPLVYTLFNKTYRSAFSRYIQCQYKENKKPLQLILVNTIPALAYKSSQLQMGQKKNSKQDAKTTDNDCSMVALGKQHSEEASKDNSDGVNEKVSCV
# [4] = molecular target: T1, 5-hydroxytryptamine receptor 6; assay: Maximum percentage agonism of cAMP production in HeLa cells expressing human 5-hydroxytryptamine 6 receptor; type: functional, cell-based
# In short: (§2)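 cAMP production read out across a range of ligand concentrations in HeLa cells stably transfected with the human 5-HT6 receptor, ligand given alone as agonist. EC50 and Emax each determined in triplicate.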
# [5] = molecular target: D(2) dopamine receptor (Homo sapiens, UniProt P14416); assay: Inhibition of [3H]spiperone binding to human dopamine receptor D2 expressed in CHO-K1 cells; type: cell-based
# D(2) dopamine receptor, sequence (P14416 whole entry): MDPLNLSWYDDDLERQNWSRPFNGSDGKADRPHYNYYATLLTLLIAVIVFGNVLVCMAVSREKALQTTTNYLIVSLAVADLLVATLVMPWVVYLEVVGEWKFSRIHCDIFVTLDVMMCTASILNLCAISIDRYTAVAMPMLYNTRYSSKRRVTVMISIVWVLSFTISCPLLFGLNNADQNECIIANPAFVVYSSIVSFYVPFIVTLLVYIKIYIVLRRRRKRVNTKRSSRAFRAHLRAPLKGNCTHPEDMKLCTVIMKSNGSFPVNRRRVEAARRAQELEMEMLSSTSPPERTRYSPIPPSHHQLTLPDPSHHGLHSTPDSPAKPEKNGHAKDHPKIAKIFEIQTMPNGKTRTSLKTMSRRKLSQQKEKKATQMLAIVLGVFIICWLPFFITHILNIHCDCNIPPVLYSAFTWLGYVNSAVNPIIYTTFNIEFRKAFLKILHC
# In short: (§3)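 Radioligands: 5-HT1A, 8-hydroxy-[3H]-DPAT; 5-HT2C, [3H]-5-HT; 5-HT2A, [125I]DOI; D2, D3 and D4, [3H]spiperone. Ki determined in triplicate, or n = 1 where footnoted.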
# [6] = molecular target: T2, 5-hydroxytryptamine receptor 2A; assay: Inhibition of [125I]DOI binding to human 5-hydroxytryptamine 2A receptor expressed in CHO cells; type: cell-based
# In short: as §3
# [7] = molecular target: T3, 5-hydroxytryptamine receptor 1A (Homo sapiens, UniProt P08908); assay: Inhibition of [3H]8-OH-DPAT binding to human 5-hydroxytryptamine 1A receptor expressed in CHO cells; type: cell-based
# T3 sequence (P08908 whole entry): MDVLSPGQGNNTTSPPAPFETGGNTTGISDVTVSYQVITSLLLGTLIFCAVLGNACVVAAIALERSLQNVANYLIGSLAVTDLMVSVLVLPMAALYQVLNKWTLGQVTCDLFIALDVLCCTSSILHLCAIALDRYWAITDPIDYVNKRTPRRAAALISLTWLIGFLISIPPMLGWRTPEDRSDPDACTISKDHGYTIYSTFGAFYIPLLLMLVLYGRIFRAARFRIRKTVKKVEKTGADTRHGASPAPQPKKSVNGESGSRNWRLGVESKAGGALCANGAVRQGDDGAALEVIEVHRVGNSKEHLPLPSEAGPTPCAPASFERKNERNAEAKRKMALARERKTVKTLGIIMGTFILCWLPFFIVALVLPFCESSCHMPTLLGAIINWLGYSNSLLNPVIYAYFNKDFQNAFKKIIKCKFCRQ
# In short: as §3
# [8] = molecular target: T1, 5-hydroxytryptamine receptor 6; assay: Effective agonist concentration in cAMP release assay in HeLa cells expressing human 5-hydroxytryptamine 6 receptor; type: functional, cell-based
# In short: as §2
# [9] = molecular target: 5-hydroxytryptamine receptor 1D (Homo sapiens, UniProt P28221); assay: Inhibition of [3H]-8-OH-DPAT binding to human 5-hydroxytryptamine 1D receptor expressed in CHO cells; type: cell-based
# 5-hydroxytryptamine receptor 1D, sequence (P28221 whole entry): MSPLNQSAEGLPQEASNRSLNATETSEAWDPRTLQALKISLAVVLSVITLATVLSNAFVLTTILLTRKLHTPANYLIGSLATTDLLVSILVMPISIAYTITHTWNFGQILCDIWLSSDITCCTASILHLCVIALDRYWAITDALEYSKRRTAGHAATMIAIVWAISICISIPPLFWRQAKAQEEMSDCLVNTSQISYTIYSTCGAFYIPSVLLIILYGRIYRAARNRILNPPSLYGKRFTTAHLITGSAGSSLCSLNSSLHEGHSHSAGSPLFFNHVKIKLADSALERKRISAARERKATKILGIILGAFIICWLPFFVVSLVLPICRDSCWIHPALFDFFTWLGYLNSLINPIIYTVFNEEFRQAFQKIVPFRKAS
# [10] = molecular target: T4, 5-hydroxytryptamine receptor 2C (Homo sapiens, UniProt P28335); assay: Inhibition of [3H]5-HT binding to human 5-hydroxytryptamine 2C receptor expressed in CHO cells; type: cell-based
# T4 sequence (P28335 whole entry): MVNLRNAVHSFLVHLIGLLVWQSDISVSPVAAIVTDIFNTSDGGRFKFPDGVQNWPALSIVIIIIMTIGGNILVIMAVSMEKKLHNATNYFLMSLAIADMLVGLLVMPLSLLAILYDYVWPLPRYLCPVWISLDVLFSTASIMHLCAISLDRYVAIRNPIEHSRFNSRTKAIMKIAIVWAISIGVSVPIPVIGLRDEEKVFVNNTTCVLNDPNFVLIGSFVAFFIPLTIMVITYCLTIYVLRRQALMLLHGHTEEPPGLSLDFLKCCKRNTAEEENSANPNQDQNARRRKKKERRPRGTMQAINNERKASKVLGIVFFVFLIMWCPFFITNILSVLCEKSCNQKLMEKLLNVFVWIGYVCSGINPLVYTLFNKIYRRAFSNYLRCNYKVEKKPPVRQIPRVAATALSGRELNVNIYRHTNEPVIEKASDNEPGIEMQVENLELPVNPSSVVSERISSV
# In short: as §3
# [11] = molecular target: T5, D(4) dopamine receptor (Homo sapiens, UniProt P21917); assay: Inhibition of [3H]spiperone binding to human dopamine receptor D4 expressed in CHO-K1 cells; type: cell-based
# T5 sequence (P21917 whole entry): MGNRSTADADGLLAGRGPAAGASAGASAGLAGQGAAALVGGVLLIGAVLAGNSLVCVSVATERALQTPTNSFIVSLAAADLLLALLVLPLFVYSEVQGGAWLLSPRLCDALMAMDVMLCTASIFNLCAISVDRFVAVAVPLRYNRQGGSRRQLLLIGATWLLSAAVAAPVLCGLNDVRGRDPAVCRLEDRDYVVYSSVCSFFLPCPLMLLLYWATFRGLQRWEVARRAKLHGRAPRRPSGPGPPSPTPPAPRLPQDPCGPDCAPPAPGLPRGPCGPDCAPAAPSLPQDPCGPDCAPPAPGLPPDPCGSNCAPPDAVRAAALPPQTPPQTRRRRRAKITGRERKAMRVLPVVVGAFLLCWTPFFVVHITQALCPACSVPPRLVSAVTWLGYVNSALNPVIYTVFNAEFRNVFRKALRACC
# In short: as §3
# [12] = molecular target: D(3) dopamine receptor (Homo sapiens, UniProt P35462); assay: Inhibition of [3H]spiperone binding to human dopamine receptor D3 expressed in CHO-K1 cells; type: cell-based
# D(3) dopamine receptor, sequence (P35462 whole entry): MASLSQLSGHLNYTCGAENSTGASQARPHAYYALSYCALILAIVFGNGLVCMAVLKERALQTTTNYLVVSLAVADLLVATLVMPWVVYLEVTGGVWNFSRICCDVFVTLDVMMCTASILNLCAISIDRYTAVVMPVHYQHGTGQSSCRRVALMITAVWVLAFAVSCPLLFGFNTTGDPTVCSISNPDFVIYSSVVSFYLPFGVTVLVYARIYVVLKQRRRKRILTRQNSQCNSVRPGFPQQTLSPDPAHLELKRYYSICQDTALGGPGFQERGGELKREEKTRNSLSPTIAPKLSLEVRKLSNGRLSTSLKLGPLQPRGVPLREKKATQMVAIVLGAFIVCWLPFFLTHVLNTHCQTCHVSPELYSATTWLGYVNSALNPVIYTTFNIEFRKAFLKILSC
# In short: as §3
# [13] = molecular target: T6, 5-hydroxytryptamine receptor 1F (Homo sapiens, UniProt P30939); assay: Inhibition of [3H]8-OH-DPAT binding to human 5-hydroxytryptamine 1F receptor expressed in CHO cells; type: cell-based
# T6 sequence (P30939 whole entry): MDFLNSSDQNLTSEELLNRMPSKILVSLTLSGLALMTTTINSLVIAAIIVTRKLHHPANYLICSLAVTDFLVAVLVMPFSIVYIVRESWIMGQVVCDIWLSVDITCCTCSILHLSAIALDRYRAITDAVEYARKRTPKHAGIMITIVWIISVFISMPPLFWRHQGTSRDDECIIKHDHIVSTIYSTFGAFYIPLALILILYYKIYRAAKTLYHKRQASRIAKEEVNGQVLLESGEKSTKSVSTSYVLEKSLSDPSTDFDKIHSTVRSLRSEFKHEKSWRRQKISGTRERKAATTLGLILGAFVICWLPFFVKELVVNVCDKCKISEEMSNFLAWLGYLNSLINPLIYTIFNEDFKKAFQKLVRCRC
# [14] = molecular target: 5-hydroxytryptamine receptor 7 (Homo sapiens, UniProt P34969); assay: Inhibition of [3H]-LSD binding to 5-hydroxytryptamine 7 receptor expressed in CHO cells; type: cell-based
# 5-hydroxytryptamine receptor 7, sequence (P34969 whole entry): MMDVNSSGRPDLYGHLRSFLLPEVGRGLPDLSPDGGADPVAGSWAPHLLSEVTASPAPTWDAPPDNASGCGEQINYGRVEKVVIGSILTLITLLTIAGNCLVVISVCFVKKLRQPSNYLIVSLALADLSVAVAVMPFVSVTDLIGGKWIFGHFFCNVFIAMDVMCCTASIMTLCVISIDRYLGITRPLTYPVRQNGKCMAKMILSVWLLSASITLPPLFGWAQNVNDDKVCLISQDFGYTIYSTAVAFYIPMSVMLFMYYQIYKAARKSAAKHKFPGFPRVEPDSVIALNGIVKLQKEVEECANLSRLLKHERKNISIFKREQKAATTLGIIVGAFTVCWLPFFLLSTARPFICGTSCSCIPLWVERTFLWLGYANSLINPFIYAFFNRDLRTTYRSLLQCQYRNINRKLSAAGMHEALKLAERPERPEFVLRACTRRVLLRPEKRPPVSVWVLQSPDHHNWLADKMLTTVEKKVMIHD
# In short: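 Displacement of [3H]-LSD from human 5-HT7 receptor clone stably expressed in CHO cells. Ki in triplicate, or n = 1 where footnoted.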
# [15] = molecular target: T1, 5-hydroxytryptamine receptor 6; assay: Inhibition of [3H]LSD binding to human 5-hydroxytryptamine 6 receptor expressed in HeLa cells; type: cell-based
# In short: as §1
# T1 sequence (P50406 whole entry): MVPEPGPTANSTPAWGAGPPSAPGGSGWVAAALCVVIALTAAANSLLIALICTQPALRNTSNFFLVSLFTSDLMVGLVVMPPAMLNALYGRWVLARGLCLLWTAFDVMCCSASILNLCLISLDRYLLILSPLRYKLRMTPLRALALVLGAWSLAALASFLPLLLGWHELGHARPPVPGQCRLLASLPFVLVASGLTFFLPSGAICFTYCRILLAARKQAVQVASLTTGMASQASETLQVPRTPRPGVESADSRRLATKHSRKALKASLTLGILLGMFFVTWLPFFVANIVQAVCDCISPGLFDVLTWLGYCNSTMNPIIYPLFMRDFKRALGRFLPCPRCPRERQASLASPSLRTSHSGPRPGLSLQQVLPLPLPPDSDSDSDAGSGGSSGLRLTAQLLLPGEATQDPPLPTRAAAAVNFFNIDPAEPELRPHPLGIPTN
SMILES,Affinity [1] [nM],inhibition [2] [%],inhibition [3] [%],Emax [4] [%],Ki [5] [nM],Ki [6] [nM],Ki [7] [nM],EC50 [8] [nM],Ki [9] [nM],Ki [10] [nM],Ki [11] [µM],Ki [12] [nM],Ki [13] [nM],Ki [14] [nM],Ki [15] [nM]
COc1ccc2c(c1)c(CCN(C)C)cn2S(=O)(=O)c1ccccc1,16,,,,,,,,,,,,,,
COc1ccc(S(=O)(=O)Nc2ccc3[nH]cc(C[C@@H]4CCCN4)c3c2)cc1,,64,,,,,,,,,,,,,
O=S(=O)(Cc1ccccc1I)Nc1ccc2[nH]cc(C[C@H]3CCCN3)c2c1,,,42,100,,,,,,,,,,,
O=S(=O)(Nc1ccc2[nH]cc(C[C@@H]3CCCN3)c2c1)c1ccc(F)cc1,,74,,,,,,,,,,,,,
CN1CCC[C@@H]1Cc1c[nH]c2ccc(NS(=O)(=O)c3cccc(Cl)c3)cc12,,,,100,> 2000,269,200,1.6,4.7,231,> 5,930,2.7,24,0.4
O=S(=O)(Nc1ccc2[nH]cc(C[C@H]3CCCN3)c2c1)c1ccccc1Cl,,,,100,> 5000,,552,1.3,> 1000,566,> 5,> 5000,12.3,,3
CN1CCC[C@@H]1Cc1c[nH]c2ccc(NS(=O)(=O)c3ccccc3Cl)cc12,,,,100,> 2000,367,170,1.1,29.5,289,> 5,> 1000,16,74,1
